PubChem BioAssay AID623932 (Vanderbilt High Throughput Screening Facility, 2012)
Activity calls are given as the source filed them.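 The calls were made as follows: active = at one tested dose, specific binding or response inhibited over 50%; inactive = the rest.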

Assay: off-target radioligand displacement across receptor panel, profiling panel, selectivity assay, biochemical, Ricerca panel (AID 623932)
Details: Ricerca radioligand binding panel, % inhibition, at 10 µM, stronger effect = higher value
Procedure, shortened: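 Read-out: % loss of selective radioligand binding; system: radioligand binding panel; benchmarks: reference standards included in every panel assay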

## Cc1cc(NC(=O)Nc2ccc(F)c(F)c2)n(-c2ccccc2)n1
NMDA binding inhibition
  inhibition: 21%
  inhibition: 60% (inactive)
Measured here: 5-HT2B binding inhibition
  inhibition: 46%
Measured here: DAT binding inhibition
  inhibition: 12%
Measured here: GABA-A flunitrazepam binding inhibition
  inhibition: 24%
Measured here: GABA-A muscimol binding inhibition
  inhibition: 49%
Measured here: NET binding inhibition
  inhibition: 15%
Measured here: NPY Y1 binding inhibition
  inhibition: 24%
Measured here: P2X binding inhibition
  inhibition: 16%
Measured here: dopamine D2S binding inhibition
  inhibition: 16%
Measured here: hERG binding inhibition
  inhibition: 10%
Measured here: imidazoline I2 binding inhibition
  inhibition: 20%
Measured here: mu opioid binding inhibition
  inhibition: 21%
